In ChEMBL document CHEMBL4190346, “Structure-based design, synthesis, and biological evaluation of withaferin A-analogues as potent apoptotic inducers” (Eur J Med Chem, 2017):
Activity calls are given as the source filed them. The calls are words filed in the database; no cut-off is given here.

What was measured:
HeLa [1] = assay: Cytotoxicity against human HeLa cells assessed as reduction in cell viability using compound addition to cell culture cells in lag phase of growth and incubated for 48 hrs by MTT assay; assay type: functional, cell-based; details: Homo sapiens, HeLa, 48 h; read-out: IC50
HeLa [2] = assay: Induction of apoptosis in human HeLa cells assessed as increase in caspase-3 activity by measuring pNA release level at 12 uM incubated for 4 hrs using c-DEVD-pNA substrate by colorimetric assay; assay type: functional
Procedure, shortened: (§1)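 HeLa cells in DMEM with 10% FBS were exposed for 4 h (fixed 24 or 32 level for 8 h). Staurosporine for 4 h served as the positive control. Cells were lysed at 4 °C for 10 min and centrifuged, and supernatant protein was measured by Bradford. Caspase-3 activity was read colorimetrically as nmol pNA/min/mL, with treated/untreated OD ratios. Values are means ± SD of three independent experiments in triplicate.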

HeLa [3] = assay: Induction of apoptosis in human HeLa cells assessed increase in apoptotic nuclei formation at 8 uM incubated for 12 hrs by Hoechst 33342 staining based fluorescence microscopy; assay type: functional
HeLa [4] = assay: Induction of cell cycle arrest in human HeLa cells assessed increase in subG1 phase accumulation at 24 uM incubated for 12 hrs by 33342 propidium iodide based flow cytometry relative to untreated control; assay type: functional
HeLa [5] = assay: Induction of apoptosis in human HeLa cells assessed as increase in caspase-3 activity by measuring pNA release level at 8 uM incubated for 4 hrs using c-DEVD-pNA substrate by colorimetric assay; assay type: functional; procedure, shortened: as §1
Vero [6] = assay: Cytotoxicity against African green monkey Vero cells assessed as reduction in cell viability using compound addition to cell culture cells in log phase of growth and incubated for 48 hrs by MTT assay; assay type: cell-based, Chlorocebus sabaeus; details: Chlorocebus sabaeus, Vero, 48 h; read-out: IC50
Vero [7] = assay: Cytotoxicity against African green monkey Vero cells assessed as reduction in cell viability using compound addition to cell culture cells in lag phase of growth and incubated for 48 hrs by MTT assay; assay type: cell-based, Chlorocebus sabaeus; details: Chlorocebus sabaeus, Vero, 48 h; read-out: IC50
HeLa [8] = assay: Induction of cell cycle arrest in human HeLa cells assessed increase in subG1 phase accumulation at 24 uM incubated for 12 hrs by 33342 propidium iodide based flow cytometry relative to Withaferin A; assay type: functional
Procedure, shortened: (§2)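 HeLa cells (1–2 × 10^6 per well) were exposed for 12 h at 24 µM, or at 16 µM over a time course. Adherent and floating cells were pooled, washed in ice-cold PBS, and fixed/permeabilized overnight in ice-cold 70% ethanol. DNA was stained with propidium iodide and G1, G2/M and sub-G1 (hypoploid) fractions were read by flow cytometry. Results are from ≥3 independent experiments in triplicate.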

HeLa [9] = assay: Induction of cell cycle arrest in human HeLa cells assessed accumulation at G2/M phase at 16 uM incubated for 24 hrs by 33342 propidium iodide based flow cytometry relative to untreated control; assay type: functional; details: in the assay text read “accumulation at sub-G1 phase” for “accumulation at G2/M phase”; procedure, shortened: as §2
HeLa [10] = assay: Induction of cell cycle arrest in human HeLa cells assessed reduction in G2/M phase accumulation at 16 uM by 33342 propidium iodide based flow cytometry relative to untreated control; assay type: functional; details: TDE = time-dependent effect; procedure, shortened: as §2
HeLa [11] = assay: Induction of early apoptosis in human HeLa cells at 4 uM incubated for 1 hr by annexin V and propidium iodide staining based flow cytometry; assay type: functional, cell-based
HeLa [12] = assay: Induction of apoptosis in human HeLa cells assessed as increase in caspase-3 activity by measuring pNA release level at 16 uM incubated for 4 hrs using c-DEVD-pNA substrate by colorimetric assay; assay type: functional; procedure, shortened: as §1
HeLa [13] = assay: Induction of cell cycle arrest in human HeLa cells assessed increase in hypoploid phase accumulation at 24 uM incubated for 12 hrs by […] propidium iodide based flow cytometry relative to untreated control; assay type: functional
HeLa [14] = assay: Induction of apoptosis in human HeLa cells assessed as increase in caspase-3 activity by measuring pNA release level at 24 uM incubated for 8 hrs using c-DEVD-pNA substrate by colorimetric assay; assay type: functional; procedure, shortened: as §1
HeLa [15] = assay: Induction of cell cycle arrest in human HeLa cells assessed increase in subG1 phase accumulation at 16 uM by 33342 propidium iodide based flow cytometry relative to untreated control; assay type: functional; details: TDE = time-dependent effect; procedure, shortened: as §2
HeLa [16] = assay: Induction of apoptosis in human HeLa cells assessed increase in DNA fragmentation at 16 uM incubated for 12 hrs by ethidium bromide staining based agarose gel electrophoresis; assay type: functional, cell-based
Procedure, shortened: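 HeLa cells were incubated with the compounds at varying concentrations for 12 or 24 h. Controls were DMSO (solvent) and staurosporine 2 µM (positive). Adherent and floating cells were pooled, centrifuged at 500 g and washed twice in cold PBS. Genomic DNA was extracted with a kit, run on 1.8% agarose, stained with ethidium bromide and viewed under UV.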

A549 [17] = assay: Cytotoxicity against human A549 cells assessed as reduction in cell viability using compound addition to cell culture cells in lag phase of growth and incubated for 48 hrs by MTT assay; assay type: functional, cell-based; details: Homo sapiens, A549, 48 h; read-out: IC50
A549 [18] = assay: Cytotoxicity against human A549 cells assessed as reduction in cell viability using compound addition to cell culture cells in log phase of growth and incubated for 48 hrs by MTT assay; assay type: functional, cell-based; details: Homo sapiens, A549, 48 h; read-out: IC50
HeLa [19] = assay: Cytotoxicity against human HeLa cells assessed as reduction in cell viability using compound addition to cell culture cells in log phase of growth and incubated for 48 hrs by MTT assay; assay type: functional, cell-based; details: Homo sapiens, HeLa, 48 h; read-out: IC50
MCF7 [20] = assay: Cytotoxicity against human MCF7 cells assessed as reduction in cell viability using compound addition to cell culture cells in log phase of growth and incubated for 48 hrs by MTT assay; assay type: functional, cell-based; details: Homo sapiens, MCF7, 48 h; read-out: IC50
HeLa [21] = assay: Induction of apoptosis in human HeLa cells assessed as increase in caspase-3 activity by measuring pNA release level at 24 uM incubated for 4 hrs using c-DEVD-pNA substrate by colorimetric assay; assay type: functional; procedure, shortened: as §1
HeLa [22] = assay: Induction of late apoptosis in human HeLa cells at 8 uM incubated for 1 hr by annexin V and propidium iodide staining based flow cytometry; assay type: functional, cell-based
MCF7 [23] = assay: Cytotoxicity against human MCF7 cells assessed as reduction in cell viability using compound addition to cell culture cells in lag phase of growth and incubated for 48 hrs by MTT assay; assay type: functional, cell-based; details: Homo sapiens, MCF7, 48 h; read-out: IC50
HeLa [24] = assay: Induction of apoptosis in human HeLa cells assessed as increase in caspase-3 activity by measuring pNA release level at 32 uM incubated for 4 hrs using c-DEVD-pNA substrate by colorimetric assay; assay type: functional; procedure, shortened: as §1
[25] = Selectivity index, ratio of IC50 for African green monkey Vero cells to IC50 for human HeLa cells; assay type: toxicity; details: Vero cells and HeLa cells, read-out: Ratio IC50
MCF7 [26] = assay: Ratio of IC50 for cytotoxicity against human MCF7 cells using compound addition to cell culture cells in lag phase of growth and incubated for 48 hrs by MTT assay to IC50 for cytotoxicity against human MCF7 cells using compound addition to cell culture cells in log phase of growth and incubated for 48 hrs by MTT assay; assay type: functional
HeLa [27] = assay: Induction of apoptosis in human HeLa cells assessed increase in phosphatidylserine externalization at 2 uM incubated for 4 hrs by annexin V and propidium iodide staining based flow cytometry; assay type: functional, cell-based
HeLa [28] = assay: Induction of apoptosis in human HeLa cells assessed as […] by measuring pNA release level at 32 uM incubated for 8 hrs using c-DEVD-pNA substrate by colorimetric assay; assay type: functional, cell-based; procedure, shortened: as §1
HeLa [29] = assay: Induction of apoptosis in human HeLa cells at 10 uM incubated for 4 hrs by annexin V and propidium iodide staining based flow cytometry; assay type: functional, cell-based
HeLa [30] = assay: Induction of apoptosis in human HeLa cells assessed as reduction in cellular integrity at 32 uM incubated for 4 hrs by light microscopy
HeLa [31] = assay: Induction of apoptosis in human HeLa cells assessed as reduction in cellular adhesion at 32 uM incubated for 4 hrs by light microscopy
HeLa [32] = assay: Induction of apoptosis in human HeLa cells at 12 uM incubated for 4 hrs by annexin V and propidium iodide staining based flow cytometry; assay type: functional, cell-based

Compound	IC50 (HeLa [1]) [µM]	Activity (HeLa [2]) [nmol/min/mL]	Activity (HeLa [3]) [%]	fold change (FC) (HeLa [4])	Activity (HeLa [5]) [nmol/min/mL]	IC50 (Vero [6]) [µM]	IC50 (Vero [7]) [µM]	Activity (HeLa [12]) [nmol/min/mL]	Activity (HeLa [13]) [%]	Activity (HeLa [14]) [nmol/min/mL]	Activity (HeLa [16])	IC50 (A549 [17]) [µM]	IC50 (A549 [18]) [µM]	IC50 (HeLa [19]) [µM]	IC50 (MCF7 [20]) [µM]	Activity (HeLa [21]) [nmol/min/mL]	IC50 (MCF7 [23]) [µM]	Activity (HeLa [24]) [nmol/min/mL]	Ratio IC50 (MCF7 [26])	Activity (HeLa [28])	other results
CC1=C(COC(=O)c2ccccc2)C(=O)O[C@@H]([C@@H](C)[C@H]2CC[C@H]3[C@@H]4C[C@H]5O[C@]56[C@@H](O)C=CC(=O)[C@]6(C)[C@H]4CC[C@]23C)C1	0.8	0.52	28	4 - 6	0.32	0.5	0.2	0.67	22.1	1.7 to 2	Active	1	1.5	1.6	0.7	1.16	0.3	0.85	–	–	fold change (FC) (HeLa [8]): 2; Activity (HeLa [9]): 37.8%; Activity (HeLa [10]): Tde; Activity (HeLa [11]): Active; Activity (HeLa [15]): Tde; Activity (HeLa [22]): Active; selectivity ratio [25]: 2.5
CC1=C(CO)C(=O)O[C@@H]([C@@H](C)[C@H]2CC[C@H]3[C@@H]4C[C@H]5O[C@]56[C@@H](O)C=CC(=O)[C@]6(C)[C@H]4CC[C@]23C)C1 [WITHAFERIN A]	–	0.41	–	4 - 6	0.35	6.6	–	0.47	11.3	0.6 to 1.9	–	–	10.1	6.3	1.3	0.55	–	1.12	2.8	–	Activity (HeLa [27]): Active
CC1=C(COC(=O)C(C)(C)C)C(=O)O[C@@H]([C@@H](C)[C@H]2CC[C@H]3[C@@H]4C[C@H]5O[C@]56[C@@H](OC(=O)C(C)(C)C)C=CC(=O)[C@]6(C)[C@H]4CC[C@]23C)C1	0.9	0.25	15	4 - 6	0.26	0.5	0.4	0.28	–	–	Active	4.1	4.6	2.4	1.2	0.54	0.6	0.63	–	Active	Activity (HeLa [29]): Active
CC1=C(COC(=O)c2ccccc2)C(=O)O[C@@H]([C@@H](C)[C@H]2CC[C@H]3[C@@H]4C[C@H]5O[C@]56C(=O)C=CC(=O)[C@]6(C)[C@H]4CC[C@]23C)C1	2.6	0.4	–	–	0.65	0.7	3.1	0.67	–	–	–	3.2	2.3	1.9	1.1	1.05	5.4	0.61	>3	–	Activity (HeLa [30]): Active; Activity (HeLa [31]): Active
CC1=C(COC(=O)C(C)(C)C)C(=O)O[C@@H]([C@@H](C)[C@H]2CC[C@H]3[C@@H]4C[C@H]5O[C@]56[C@@H](O)C=CC(=O)[C@]6(C)[C@H]4CC[C@]23C)C1	0.8	0.61	28	4 - 6	0.26	0.5	0.4	0.78	–	–	Active	1.8	2.1	1.7	0.4	1.04	0.3	0.93	–	Active	Activity (HeLa [32]): Active
